Laboratory results reported in ChEMBL document CHEMBL4715736, “Identification of anticancer agents based on the thieno[2,3-b]pyridine and 1H-pyrazole molecular scaffolds” (2016).

How the values were obtained:
Assay type in all cases: functional
SK-OV-3 = test: Growth inhibition of human SK-OV-3 cells assessed as cell growth at 0.1 uM incubated for 48 hrs by sulforhodamine B assay relative to control; settings: read-out: Activity
SF-295 = test: Growth inhibition of human SF-295 cells assessed as cell growth at 1 uM incubated for 48 hrs by sulforhodamine B assay relative to control; settings: read-out: Activity
SK-MEL-28 = test: Growth inhibition of human SK-MEL-28 cells assessed as cell growth at 0.1 uM incubated for 48 hrs by sulforhodamine B assay relative to control; settings: read-out: Activity
SNB-75 = test: Growth inhibition of human SNB-75 cells assessed as cell growth at 0.01 uM incubated for 48 hrs by sulforhodamine B assay relative to control; settings: read-out: Activity
RPMI-8226 = test: Growth inhibition of human RPMI-8226 cells assessed as cell growth at 1 uM incubated for 48 hrs by sulforhodamine B assay relative to control; settings: read-out: Activity
COLO 205 = test: Growth inhibition of human COLO 205 cells assessed as cell growth at 1 uM incubated for 48 hrs by sulforhodamine B assay relative to control; settings: read-out: Activity
Procedure, shortened: (§1)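 NCI Developmental Therapeutics Program NCI60 panel. Compounds that were active in the 10 µM one-dose screen went on to dose–response testing. Growth at each concentration is expressed relative to untreated control (100%). GI50 (concentration giving 50% of maximal inhibition of proliferation) and TGI (concentration giving total growth inhibition) were derived from the curves.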

U-251 = test: Growth inhibition of human U-251 cells assessed as cell growth at 1 uM incubated for 48 hrs by sulforhodamine B assay relative to control; settings: read-out: Activity
SN12C = test: Growth inhibition of human SN12C cells assessed as cell growth at 0.01 uM incubated for 48 hrs by sulforhodamine B assay relative to control; settings: read-out: Activity
SF-539 = test: Growth inhibition of human SF-539 cells incubated for 48 hrs by sulforhodamine B assay; settings: for CC50: read-out: LC50 (the source's name)
Procedure, shortened: (§2)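 NCI DTP 60-line human tumour panel. Dose-response curves were run only for ligands active in the initial 10 µM screen. GI50 (concentration giving 50% of maximal inhibition of proliferation) and TGI (concentration giving total growth inhibition) were derived from these curves.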

UO-31 [1] = test: Growth inhibition of human UO-31 cells assessed as cell growth at 0.1 uM incubated for 48 hrs by sulforhodamine B assay relative to control; settings: read-out: Activity
NCI-H322M = test: Growth inhibition of human NCI-H322M cells incubated for 48 hrs by sulforhodamine B assay; settings: for CC50: read-out: LC50 (the source's name)
Procedure, shortened: (§3)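 NCI60 panel at the NCI Developmental Therapeutics Program. Only compounds active in the 10 µM screen went to dose-response testing. GI50, the concentration giving 50% of maximal inhibition of proliferation, and TGI, the concentration giving total growth inhibition, were derived from the dose-response curves.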

NCI-H522 [2] = test: Growth inhibition of human NCI-H522 cells assessed as cell growth at 0.01 uM incubated for 48 hrs by sulforhodamine B assay relative to control; settings: read-out: Activity
HOP-62 = test: Growth inhibition of human HOP-62 cells incubated for 48 hrs by sulforhodamine B assay; procedure, shortened: as §3
LOX IMVI = test: Growth inhibition of human LOX IMVI cells assessed as cell growth at 1 uM incubated for 48 hrs by sulforhodamine B assay relative to control; settings: read-out: Activity
A549 = test: Growth inhibition of human A549/ATCC cells assessed as cell growth at 1 uM incubated for 48 hrs by sulforhodamine B assay relative to control; settings: read-out: Activity; procedure, shortened: as §1
M14 = test: Growth inhibition of human M14 cells assessed as cell growth at 0.01 uM incubated for 48 hrs by sulforhodamine B assay relative to control; settings: read-out: Activity
NCI-H522 [3] = test: Growth inhibition of human NCI-H522 cells assessed as cell growth at 0.1 uM incubated for 48 hrs by sulforhodamine B assay relative to control; settings: read-out: Activity
K562 [4] = test: Growth inhibition of human K562 cells assessed as cell growth at 0.01 uM incubated for 48 hrs by sulforhodamine B assay relative to control; settings: read-out: Activity
Malme-3M = test: Growth inhibition of human Malme-3M cells assessed as cell growth at 0.01 uM incubated for 48 hrs by sulforhodamine B assay relative to control; settings: read-out: Activity
SF-268 = test: Growth inhibition of human SF-268 cells incubated for 48 hrs by sulforhodamine B assay; procedure, shortened: as §2
RXF 393 = test: Growth inhibition of human RXF 393 cells assessed as cell growth at 100 uM incubated for 48 hrs by sulforhodamine B assay relative to control; settings: read-out: Activity
SR = test: Growth inhibition of human SR cells assessed as cell growth at 1 uM incubated for 48 hrs by sulforhodamine B assay relative to control; settings: read-out: Activity
HT-29 [5] = test: Growth inhibition of human HT-29 cells assessed as cell growth at 1 uM incubated for 48 hrs by sulforhodamine B assay relative to control; settings: read-out: Activity
OVCAR-5 = test: Growth inhibition of human OVCAR-5 cells incubated for 48 hrs by sulforhodamine B assay; procedure, shortened: as §2
CCRF-CEM [6] = test: Growth inhibition of human CCRF-CEM cells assessed as cell growth at 100 uM incubated for 48 hrs by sulforhodamine B assay relative to control; settings: read-out: Activity; procedure, shortened: as §1
HCC 2998 = test: Growth inhibition of human HCC 2998 cells assessed as cell growth at 0.01 uM incubated for 48 hrs by sulforhodamine B assay relative to control; settings: read-out: Activity; procedure, shortened: as §1
HT-29 [7] = test: Growth inhibition of human HT-29 cells assessed as cell growth at 0.01 uM incubated for 48 hrs by sulforhodamine B assay relative to control; settings: read-out: Activity
UO-31 [8] = test: Growth inhibition of human UO-31 cells incubated for 48 hrs by sulforhodamine B assay; settings: for CC50: read-out: LC50 (the source's name); procedure, shortened: as §2
UACC-62 [9] = test: Growth inhibition of human UACC-62 cells assessed as cell growth at 1 uM incubated for 48 hrs by sulforhodamine B assay relative to control; settings: read-out: Activity
K562 [10] = test: Growth inhibition of human K562 cells assessed as cell growth at 1 uM incubated for 48 hrs by sulforhodamine B assay relative to control; settings: read-out: Activity
DU-145 = test: Growth inhibition of human DU-145 cells incubated for 48 hrs by sulforhodamine B assay; settings: for CC50: read-out: LC50 (the source's name); procedure, shortened: as §1
UACC-62 [11] = test: Growth inhibition of human UACC-62 cells incubated for 48 hrs by sulforhodamine B assay; procedure, shortened: as §2
OVCAR-4 = test: Growth inhibition of human OVCAR-4 cells assessed as cell growth at 0.1 uM incubated for 48 hrs by sulforhodamine B assay relative to control; settings: read-out: Activity
NCI-H226 = test: Growth inhibition of human NCI-H226 cells assessed as cell growth at 0.1 uM incubated for 48 hrs by sulforhodamine B assay relative to control; settings: read-out: Activity
CCRF-CEM [12] = test: Growth inhibition of human CCRF-CEM cells assessed as cell growth at 0.01 uM incubated for 48 hrs by sulforhodamine B assay relative to control; settings: read-out: Activity; procedure, shortened: as §1

With `Cc1cc(C)c(NC(=O)c2sc3nc4c(cc3c2N)CN(Cc2ccccc2)CC4)c(C)c1` the growth at 0.1 µM (SK-OV-3) was 98%, the growth at 1 µM (SF-295) was 66% and the growth at 0.1 µM (SK-MEL-28) was 97%. It also gave a growth at 0.01 µM (SNB-75) of 82%, a growth at 1 µM (RPMI-8226) of 87% and a growth at 1 µM (COLO 205) of 95%. It also gave a growth at 1 µM (U-251) of 92%, a growth at 0.01 µM (SN12C) of 104% and a GI50 (SF-539) of 2.44 µM. It also gave a TGI (SF-539) of 7.79 µM, a CC50 (SF-539) of over 100 µM and a growth at 0.1 µM (UO-31 [1]) of 88%. The GI50 (NCI-H322M) was 8.65 µM, the TGI (NCI-H322M) was over 100 µM and the CC50 (NCI-H322M) was over 100 µM. It also gave a growth at 0.01 µM (NCI-H522 [2]) of 96%, a GI50 (HOP-62) of 7.73 µM and an LC50 (HOP-62) of over 100 µM. It also gave a TGI (HOP-62) of over 100 µM, a growth at 1 µM (LOX IMVI) of 99% and a growth at 1 µM (A549) of 90%. For the same compound, the growth at 0.01 µM (M14) was 91%, the growth at 0.1 µM (NCI-H522 [3]) was 97% and the growth at 0.01 µM (K562 [4]) was 108%. The growth at 0.01 µM (Malme-3M) was 106%, the GI50 (SF-268) was 6.93 µM and the LC50 (concentration killing 50% of cells) (SF-268) was over 100 µM. The TGI (SF-268) was 64.8 µM, the growth at 100 µM (RXF 393) was -15% and the growth at 1 µM (SR) was 68%. For the same compound, the growth at 1 µM (HT-29 [5]) was 90%, the GI50 (OVCAR-5) was 12.5 µM and the TGI (OVCAR-5) was over 100 µM. The CC50 (OVCAR-5; read-out: LC50 (the source's name)) was over 100 µM, the growth at 100 µM (CCRF-CEM [6]) was -3% and the growth at 0.01 µM (HCC 2998) was 105%. The growth at 0.01 µM (HT-29 [7]) was 105%, the GI50 (UO-31 [8]) was 4.78 µM and the TGI (UO-31 [8]) was 93.9 µM. It also gave a CC50 (UO-31 [8]) of over 100 µM, a growth at 1 µM (UACC-62 [9]) of 69% and a growth at 1 µM (K562 [10]) of 47%. For the same compound, the GI50 (DU-145) was 2.62 µM, the TGI (DU-145) was 7.65 µM and the CC50 (DU-145) was over 100 µM. The GI50 (UACC-62 [11]) was 3.9 µM, the LC50 (UACC-62 [11]) was over 100 µM and the TGI (UACC-62 [11]) was 42.4 µM. The growth at 0.1 µM (OVCAR-4) was 94%, the growth at 0.1 µM (NCI-H226) was 93% and the growth at 0.01 µM (CCRF-CEM [12]) was 100%.
Work on `CN1CCc2nc3sc(C(N)=O)c(N)c3c(-c3cccs3)c2C1` yielded a growth at 0.1 µM (SK-OV-3) of 92%, a growth at 1 µM (SF-295) of 100% and a growth at 0.1 µM (SK-MEL-28) of 103%. The growth at 0.01 µM (SNB-75) was 95%, the growth at 1 µM (RPMI-8226) was 119% and the growth at 1 µM (COLO 205) was 69%. It also gave a growth at 1 µM (U-251) of 90%, a growth at 0.01 µM (SN12C) of 98% and a GI50 (SF-539) of 2.35 µM. The TGI (SF-539) was 6.79 µM, the CC50 (SF-539) was over 100 µM and the growth at 0.1 µM (UO-31 [1]) was 102%. It also gave a GI50 (NCI-H322M) of 3.85 µM, a TGI (NCI-H322M) of 88.5 µM and a CC50 (NCI-H322M) of over 100 µM. It also gave a growth at 0.01 µM (NCI-H522 [2]) of 96%, a GI50 (HOP-62) of 3.27 µM and an LC50 (HOP-62) of over 100 µM. It also gave a TGI (HOP-62) of over 100 µM, a growth at 1 µM (LOX IMVI) of 56% and a growth at 1 µM (A549) of 91%. It also gave a growth at 0.01 µM (M14) of 107%, a growth at 0.1 µM (NCI-H522 [3]) of 100% and a growth at 0.01 µM (K562 [4]) of 96%. The growth at 0.01 µM (Malme-3M) was 104%, the GI50 (SF-268) was 3.85 µM and the LC50 (concentration killing 50% of cells) (SF-268) was over 100 µM. It also gave a TGI (SF-268) of over 100 µM, a growth at 100 µM (RXF 393) of -46% and a growth at 1 µM (SR) of 71%. The growth at 1 µM (HT-29 [5]) was 91%, the growth at 100 µM (CCRF-CEM [6]) was 7% and the growth at 0.01 µM (HCC 2998) was 94%. For the same compound, the growth at 0.01 µM (HT-29 [7]) was 106%, the GI50 (UO-31 [8]) was 3.47 µM and the TGI (UO-31 [8]) was over 100 µM. For the same compound, the CC50 (UO-31 [8]) was over 100 µM, the growth at 1 µM (UACC-62 [9]) was 93% and the growth at 1 µM (K562 [10]) was 96%. It also gave a GI50 (DU-145) of 3.91 µM, a TGI (DU-145) of 86.9 µM and a CC50 (DU-145) of over 100 µM. It also gave a GI50 (UACC-62 [11]) of 2.38 µM, an LC50 (UACC-62 [11]) of 72.2 µM and a TGI (UACC-62 [11]) of 6.56 µM. The growth at 0.1 µM (OVCAR-4) was 107%, the growth at 0.1 µM (NCI-H226) was 89% and the growth at 0.01 µM (CCRF-CEM [12]) was 103%.
